ChEMBL document CHEMBL1123189, “4-Aroyl-1,3-dihydro-2H-imidazol-2-ones: a new class of cardiotonic agents. 2. Effect of 4-pyridoyl substituents and related compounds” (1986)

Columns and labels:
Assay type in all cases: functional, Canis lupus familiaris
[1] = test system: Canis familiaris; experiment: Compound was tested for inotropic activity by measuring the concentration required to increase heart rate by 15% in the anesthetized dog after intravenous administration
Procedure, shortened: (§1)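 Anesthetized dogs, one compound per animal, stabilized at least 30 min after surgery. Contractile force from a Walton-Brodie strain gauge arch sutured to the left ventricle, heart rate from lead II EKG, aortic pressure via femoral cannula. Readings at 5- to 10-min intervals before and after iv injection of at least three doses, with return to baseline between doses. Equieffective doses extrapolated from dose-response curves; means with 95% confidence intervals.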

[2] = test system: Canis familiaris; experiment: Compound was tested for inotropic activity by measuring the concentration required to mean blood pressure by 20% in the anesthetized dog after intravenous administration; procedure, shortened: as §1
[3] = test system: Canis familiaris; experiment: Compound was tested for inotropic activity by measuring the concentration required to increase cardiac contractile force by 30% in the anesthetized dog after intravenous administration; procedure, shortened: as §1

Compound | Equieffective dose [1] [mg/kg] | Equieffective dose [2] [mg/kg] | Equieffective dose [3] [mg/kg]
Cc1[nH]c(O)nc1C(=O)c1cccnc1 | >3 | >3 | 0.64
CCc1[nH]c(O)nc1C(=O)c1cc[n+]([O-])cc1 | >1 | >1 | >1
Cc1[nH]c(O)nc1C(=O)c1ccccn1 | 3.29 | 1.91 | 1.57
CCc1[nH]c(O)nc1C(=O)c1ccccn1 | 0.83 | >3 | 0.2
CCc1[nH]c(=O)[nH]c1C(=O)c1ccncc1 [PIROXIMONE] | 0.42 | 1.7 | 0.07
CCc1[nH]c(O)nc1C(=O)c1cnccc1Cl | 11.8 | 7.03 | 0.56
Cc1[nH]c(O)nc1C(=O)c1cccnc1Cl | 5.1 | >10 | 0.47
CCc1[nH]c(O)nc1C(=O)c1cccnc1 | >3 | >3 | 0.22
Cc1[nH]c(O)nc1C(=O)c1ccncc1 | 3.37 | 2.58 | 0.13
CCc1[nH]c(O)nc1C(=O)c1cccnc1Cl | >3 | >3 | 0.31
CCCc1[nH]c(O)nc1C(=O)c1ccncc1 | 3.38 | >3 | 1.7
